Series [1] is described as follows: Cytotoxicity against HUVEC assessed as maximum tolerated dose for >95% cell viability after 24 hrs by MTT assay. Type of series: cell-based. The settings on record: human, HUVEC cells; read-out: MTD. The gist of the method: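 Primary human umbilical vein endothelial cells (mild trypsinization), grown in M-199 with 15% heat-inactivated FCS, endothelial cell growth factor and heparin, 5% CO2. Cells attached overnight, then exposed to compounds or DMSO (0.25%) for 24 h; MTT (5 mg/mL in PBS) 4 h, formazan dissolved in DMSO, absorbance 570 nm. Also checked by trypan blue exclusion. Value is highest concentration giving >95% viability; ≥3 experiments in triplicate.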
Background: Tetrazolium assays rely on reduction of a dye to a coloured formazan, in cell work by metabolically active cells.

Series [2] concerns HUVEC. The series can be described thus: Antiinflammatory activity against TNF-alpha-induced ICAM1 protein expression in HUVEC at maximum tolerated dose pretreated for 2 hrs before TNFalpha challenge measured after 16 hrs by whole cell ELISA. It is filed as functional, Homo sapiens. The gist of the method: (§1)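 Primary umbilical cord endothelial cells were pre-incubated 2 h with or without compound, then TNF-α (10 ng/mL) for 16 h (ICAM-1, VCAM-1) or 4 h (E-selectin). Whole-cell ELISA: glutaraldehyde fixation, milk block, primary antibody overnight at 4 °C, peroxidase secondary, OPD substrate, A490. IC50 read from %inhibition vs log concentration plots of three independent experiments. Single-level values were taken at the highest concentration giving >95% viability (MTT, 24 h).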
(In general: In an ELISA, binding on a coated surface is turned into a signal by an enzyme label.)

Series [3] concerns HUVEC. The series can be described thus: Antiinflammatory activity against TNF-alpha-induced ICAM1 protein expression in HUVEC pretreated for 2 hrs before TNFalpha challenge measured after 16 hrs by whole cell ELISA. The settings on record: Homo sapiens. Type of series: functional, cell-based. The essentials:
as §1

Series [4] concerns HUVEC. The series can be described thus: Antiinflammatory activity against LPS-induced E-selectin protein expression in HUVEC at 2.5 to 20 ug/ml pretreated for 2 hrs before LPS challenge measured after 4 hrs by whole cell ELISA. Conditions: Homo sapiens. It is filed as functional, cell-based. The essentials: (§2)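 Primary human umbilical cord endothelial cells (isolated by mild trypsinization, grown in M-199 with 15% heat-inactivated FCS, endothelial cell growth factor, heparin) pre-incubated 2 h with compound, then LPS ([…]) for 4 h (E-selectin) or 16 h (VCAM-1). Cells fixed with 1.0% glutaraldehyde, blocked with 3.0% milk, primary antibody overnight at 4 °C, peroxidase secondary, o-phenylenediamine substrate at pH 4.5, absorbance 490 nm.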

Series [5] has as its system HUVEC. The series can be described thus: Antiinflammatory activity against LPS-induced VCAM-1 protein expression in HUVEC pretreated for 2 hrs before LPS challenge measured after 16 hrs by whole cell ELISA. It is filed as functional, cell-based. Conditions: Homo sapiens. The essentials:
as §2

The test system of series [6] is HUVEC. The series can be described thus: Antiinflammatory activity against TNF-alpha-induced VCAM-1 protein expression in HUVEC pretreated for 2 hrs before TNFalpha challenge measured after 16 hrs by whole cell ELISA. Type of series: functional, cell-based. The settings on record: Homo sapiens. The gist of the method:
as §1

Series [7] relates to HUVEC. Briefly: Antiinflammatory activity against TNF-alpha-induced E-selectin protein expression in HUVEC at 2.5 to 20 ug/ml pretreated for 2 hrs before TNFalpha challenge measured after 4 hrs by whole cell ELISA. Type of series: functional, cell-based. The settings on record: Homo sapiens. The gist of the method: as §1
The test system of series [8] is HUVEC. Briefly: Antiinflammatory activity against TNF-alpha-induced ICAM1 protein expression in HUVEC at 20 ug/ml pretreated for 2 hrs before TNFalpha challenge measured after 16 hrs by flow cytometry. Type of series: functional. Conditions: Homo sapiens. The gist of the method: (§3)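 Endothelial cells were treated ±compound ([…]) for 2 h, then TNF-α (10 ng/mL). E-selectin was read at 4 h, ICAM-1 and VCAM-1 at 16 h. Cells were dislodged, stained with specific or control IgG antibody (30 min, 4 °C) and then FITC anti-mouse IgG. Autofluorescence was subtracted and mean fluorescence intensity taken from three independent experiments.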
Background: A flow cytometer gives signals particle by particle.

Series [9] has as its system HUVEC. The series can be described thus: Antiinflammatory activity against TNF-alpha-induced VCAM-1 protein expression in HUVEC at 20 ug/ml pretreated for 2 hrs before TNFalpha challenge measured after 16 hrs by flow cytometry. Type of series: functional. The settings on record: Homo sapiens. The essentials: as §3
Series [10] has as its system HUVEC. The series can be described thus: Antiinflammatory activity against TNF-alpha-induced neutrophil adhesion in HUVEC pretreated for 2 hrs before TNFalpha challenge measured after 6 hrs by calorimetric analysis. Type of series: functional, cell-based. Conditions: Homo sapiens. The essentials:
(§4)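 A confluent endothelial monolayer was pretreated ±compound for 2 h, then given TNF-α (10 ng/mL) for 6 h. Neutrophils from healthy donor blood (dextran sedimentation, Ficoll-Hypaque, hypotonic RBC lysis; 6 × 10^4/well) were added for 1 h at 37 °C under static conditions. After washing, bound cells were detected with OPD/CTAB/aminotriazole substrate at A490. Mean ± SD of 3 independent experiments.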

The subject of series [11] is HUVEC. The series can be described thus: Antiinflammatory activity against TNF-alpha-induced neutrophil adhesion in HUVEC at 2.5 to 20 ug/ml pretreated for 2 hrs before TNFalpha challenge measured after 6 hrs by calorimetric analysis. It is filed as functional, Homo sapiens. The essentials:
as §4

For series [12], the system named is HUVEC. The series can be described thus: Antiinflammatory activity against TNF-alpha-induced E-selectin protein expression in HUVEC at 20 ug/ml pretreated for 2 hrs before TNFalpha challenge measured after 4 hrs by flow cytometry. The settings on record: Homo sapiens. It is filed as functional. The gist of the method: as §3
The nature of series [13]: Antiinflammatory activity against TNF-alpha-induced VCAM-1 protein expression in HUVEC by ELISA.

Converted amounts (≈) assume the structure as drawn. The source made the active and inactive calls. The rule behind the calls is not given here. Some results are limits rather than exact numbers.

What is called IC50 is the concentration needed to halve the response being measured. By inhibition is commonly meant the drop in the measured response relative to a control, in per cent. For the compound `CCOC(=S)/C=C/c1cc(OC)c(OC)c(OC)c1`, the MNTC at 24 h in [1] came out at 20 µg/mL. The “inhibition (INH)” value with HUVEC [2] is 95%; with HUVEC [11] it was over 95%. Also, the IC50 in the series on HUVEC [3] was determined as 10 µg/mL (≈ 35.4 µM); in series [13] it was 40 µM. Besides, the inhibition result in the series on HUVEC [3], in the series on HUVEC [6] and in the series with HUVEC [10] was “Dose-dependent effect” in each case. Besides, the inhibition entry in the series on HUVEC [4], with HUVEC [5] and in the series on HUVEC [7] was “Active” throughout. For the same compound, the inhibition at 20 µg/mL with HUVEC [8], with HUVEC [9] and in the series on HUVEC [12] was over 95% throughout.
